Results gathered from unrelated publications.
Compare with care: the assays were run in different laboratories.
FGFR2: Fibroblast growth factor receptor 2 (FGFR2, Homo sapiens, UniProt P21802)

C[C@H](c1ccnc(Nc2nc3ccc(-c4cc(N(C)C)ncn4)cc3[nH]2)c1)N1CCN(C(=O)CC(F)(F)F)CC1 gave a remaining binding of 100% (FGFR2; cell-free assay, competition with immobilised ligand; 0.1 µM).
For O=C1Nc2ccc(Cl)cc2C1=Cc1cc(Cl)c(O)c(Cl)c1, the remaining signal was 92% (FGFR2; cell-free assay; 0.5 µM).
With CNCc1ccccc1-c1csc([C@H](C)Nc2nc(C)nc3cc(OC)c(OC)cc23)c1 the remaining binding was 94% (FGFR2; cell-free assay, competition with immobilised ligand; 1 µM).
CCN(CC)CCNC(=O)c1c(C)[nH]c(/C=C2\C(=O)Nc3ccc(F)cc32)c1C has an inhibition of 94% (FGFR2; enzyme activity, inhibitor; 10 µM).
For CC(C)(C)c1nc2c(s1)c1nc(N)ncc1c1ccc(NS(=O)(=O)c3c(F)cccc3F)c(F)c12, the remaining activity was 91% (FGFR2; enzyme activity, inhibitor, radiometric; 1 µM).
CN([C@@H]1CCc2c(CC(=O)O)c3ccccc3n2C1)S(=O)(=O)c1ccc(F)cc1 has a remaining binding of 80% (FGFR2; cell-free assay, competition with immobilised ligand; 1 µM).
With N#CCCc1ccc2c(c1)-c1[nH]c3ccc([N+](=O)[O-])cc3c1CC(=O)N2 the remaining signal was 93.2% (FGFR2; cell-free assay; 0.5 µM).
For O=c1nc(-c2ccccn2)sc2ccccc12, the remaining binding was 100% (FGFR2; cell-free assay, competition with immobilised ligand; 1 µM).
CCCOc1ccc(OC)c(F)c1C(=O)c1ccc(C(=O)N[C@@H]2CNC[C@H]2NC(=O)c2ccc3[nH]ncc3c2)cc1 has a remaining activity of 69% (Fibroblast growth factor receptor 2 (FGFR2, Homo sapiens, UniProt P21802, N549H); enzyme activity, inhibitor; 10 µM).
For Cc1sc(C(=O)NC2COC2)cc1-n1cc(NC(=O)Nc2c(F)cccc2Cl)cn1, the remaining activity was 105% (FGFR2; enzyme activity, inhibitor; 10 µM).
The activity vs control of Cc1ccc(C(=O)NCc2ccsc2)cc1C#Cc1cn(C(C)C)c2ncnc(N)c12 is reported as 55% (FGFR2; enzyme activity, inhibitor; 1 µM).
The remaining activity of CCN(CC)c1ccc(C2=NNC(=O)CC2C)cc1[N+](=O)[O-] (centres unmarked) is reported as 115% (FGFR2; enzyme activity, inhibitor; 10 µM).
For O=C(Nc1cccnn1)N1CCC(=Cc2cccc(Oc3ccc(C(F)(F)F)cn3)c2)CC1, the remaining binding was 96% (FGFR2; cell-free assay, competition with immobilised ligand; 1 µM).
The inhibition of CC/C(=N\NC(=O)NCc1cccc(O)c1)c1ccc(O)c(C)c1O is reported as -2.7% (Fibroblast growth factor receptor 2 (FGFR2, Homo sapiens, UniProt P21802, V564I); enzyme activity, inhibitor; 0.1 µM).
CNC(=O)c1cc(Oc2ccc(NC(=O)Nc3ccc(Cl)c(C(F)(F)F)c3)cc2)ccn1 gave an inhibition of 98% (FGFR2; enzyme activity, inhibitor; 10 µM).
Cc1ccc(NC(=O)c2ccc(C)c(C(F)(F)F)c2)cc1C#Cc1nn(C2CCC(O)CC2)c2ncnc(N)c12 (centres unmarked) has a remaining signal of 0% (FGFR2; cell-free assay; 10 µM).
The remaining binding of Cc1noc([C@H]2C[C@@H](c3ccc(C(F)(F)F)cc3)CN(C(=O)N3CCS(=O)(=O)C3)C2)n1 is reported as 85% (FGFR2; cell-free assay, competition with immobilised ligand; 1 µM).
CS(=O)(=O)CCNCc1ccc(-c2ccc3ncnc(Nc4ccc(OCc5cccc(F)c5)c(Cl)c4)c3c2)o1 has a remaining signal of 96.4% (FGFR2; cell-free assay; 0.5 µM).
With Cc1cc(NC(=O)c2cccc3cc(-c4cccc5[nH]nc(N)c45)ccc23)ccc1F the activity vs control was 98% (FGFR2; enzyme activity, inhibitor; 0.1 µM).
The inhibition of CN(C)C1CCN(CC#Cc2nn(C3CCCC3)c3nc(NCc4ccccc4)ncc23)C1 (centres unmarked) is reported as 0% (FGFR2; enzyme activity, inhibitor, FRET; 0.1 µM).
With COc1cc2c(Nc3ccc(Br)cc3F)ncnc2cc1OCC1CCN(C)CC1 the remaining signal was 38.4% (FGFR2; cell-free assay; 0.5 µM).
Cc1cnc(NC2CCOCC2)nc1-n1cnc(C(=O)NC(CN)c2cc(F)cc(Cl)c2)c1 (centres unmarked) gave a remaining activity of 100% (FGFR2; enzyme activity, inhibitor, radiometric; 1 µM).
CN(C)CC#Cc1ccc(OCCCc2sc(N3CCc4cccc(C(=O)Nc5nc6ccccc6s5)c4C3)nc2C(=O)O)c(F)c1 gave a remaining binding of 98% (FGFR2; cell-free assay, competition with immobilised ligand; 1 µM).
The remaining signal of Nc1ncnc2occ(-c3ccc(NC(=O)Nc4cc(C(F)(F)F)ccc4F)cc3)c12 is reported as 0% (FGFR2; cell-free assay; 20 µM).
With Cc1ccc(Nc2nccc(N(C)c3ccc4c(C)n(C)nc4c3)n2)cc1S(N)(=O)=O the inhibition was 92% (FGFR2; enzyme activity, inhibitor; 0.3 µM).
The remaining signal of Cc1ccc(C(=O)Nc2ccc(CN3CCN(C)CC3)c(C(F)(F)F)c2)cc1C#Cc1cnc2cccnn12 is reported as 32% (FGFR2; cell-free assay; 23.5 nM).
